In ChEMBL document CHEMBL3044892, “Primary study on mode of action for macrocyclic fungicide candidates (7B3, D1) against Rhizoctonia solani Kuhn” (J Agric Food Chem, 2010):
Values after ≈ are worked out from the molar mass of the structure shown. Active and inactive are the calls of the source. The rule behind the calls is not given here.

How the values were obtained:
Rhizoctonia solani [1] = test: Fungicidal activity against Rhizoctonia solani assessed as inhibition of intact mycelia respiration at 10 ug/mL by […]; assay type: functional
How it was run: (§1)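 Intact R. solani mycelia from 5-day PD shake culture (25 C, 150 rpm), washed, resuspended at 50 mg fresh weight mL-1 in 0.1 M phosphate buffer pH 7.2 with 2% glucose; treated with 10 or 100 μg mL-1; O2 uptake by oxygraph at 25 C before and after addition; inhibition = (R0-R1)/R0 × 100; n = 3.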

Rhizoctonia solani [2] = test: Fungicidal activity against Rhizoctonia solani assessed as induction of electrolyte leakage from hyphae at 50 ug/mL by cell membrane permeability assay; assay type: functional, organism-based
Rhizoctonia solani [3] = test: Fungicidal activity against Rhizoctonia solani assessed as inhibition of intact mycelia respiration at 100 ug/mL by […]; assay type: functional; how it was run: as §1
Rhizoctonia solani [4] = test: Fungicidal activity against Rhizoctonia solani assessed as disorganized organelles and decreased in the hyphae cytoplasm at 50 ug/mL by Transmission electron micrography; assay type: functional, organism-based
How it was run: (§2)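 R. solani grown 3 days on PDA with 0 or 50 μg mL-1 test compound; 5 mm hyphal tips from colony margin fixed in 4% glutaraldehyde at 4 C, then 1% osmium tetroxide, acetone-dehydrated, Epon-embedded; thin sections double-stained with uranyl acetate and lead citrate, examined by TEM versus untreated control.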

Rhizoctonia solani [5] = test: Fungicidal activity against Rhizoctonia solani assessed as thicker hyphae and abnormally thickened walls of the septa at 50 ug/mL by Transmission electron micrography; assay type: functional, organism-based; how it was run: as §2
Rhizoctonia solani [6] = test: Fungicidal activity against Rhizoctonia solani assessed as reduction in mycelia growth at 50 ug/mL; assay type: functional, organism-based
Rhizoctonia solani [7] = test: Fungicidal activity against Rhizoctonia solani assessed as mycelia rough surface and formed irregular ramification or abnormal configuration at 50 ug/mL by scanning electron micrography; assay type: functional, organism-based
How it was run: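 Hyphal tips (5 mm) cut from margins of R. solani colonies grown 3 days on PDA containing 0 or 50 μg mL-1 compound; glutaraldehyde (4%, 4 C) and osmium tetroxide fixation, graded acetone dehydration, critical-point drying, gold coating; imaged by SEM at 18-20 kV accelerating voltage.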

Botrytis cinerea = test: Fungicidal activity against Botryotinia fuckeliana by mycelium growth rate test; assay type: functional, organism-based
Phyllosticta = test: Fungicidal activity against Phyllospicpa physaleos Sacc., by mycelium growth rate test; assay type: functional, organism-based
Rhizoctonia solani [8] = test: Fungicidal activity against Rhizoctonia solani by mycelium growth rate test; assay type: functional, organism-based
Alternaria kikuchiana [9] = test: Fungicidal activity against Alternaria kikuchiana by mycelium growth rate test; assay type: functional, organism-based
Rhizoctonia solani [10] = test: Fungicidal activity against Rhizoctonia solani assessed as prevention in cotton at 140 g/ha by field efficacy trail; assay type: functional
Rhizoctonia solani [11] = test: Fungicidal activity against Rhizoctonia solani assessed as disappearance of septal pore caps at 50 ug/mL by Transmission electron micrography; assay type: functional, organism-based; how it was run: as §2
Alternaria kikuchiana [12] = test: Fungicidal activity against Alternaria kikuchiana Tanaka assessed as inhibition rate; assay type: functional
Sclerotinia sclerotiorum = test: Fungicidal activity against Sclerotinia sclerotiorum assessed as inhibition rate; assay type: functional
Verticillium dahliae = test: Fungicidal activity against Verticillium dahliae assessed as inhibition rate; assay type: functional
[13] = tested on: Colletotrichum orbiculare; test: Fungicidal activity against Colletotrichum orbiculare assessed as inhibition rate; assay type: functional
Rhizoctonia solani [14] = test: Fungicidal activity against Rhizoctonia solani assessed as inhibition rate; assay type: functional
Fulvia fulva = test: Fungicidal activity against Passalora fulva Cooke Ciferri assessed as inhibition rate; assay type: functional

| SMILES | inhibition at 10 µg/mL (Rhizoctonia solani [1]) [%] | inhibition at 100 µg/mL (Rhizoctonia solani [3]) [%] | inhibition (Rhizoctonia solani [4]) | Activity (Rhizoctonia solani [5]) | inhibition (Rhizoctonia solani [6]) | inhibition (Rhizoctonia solani [7]) | also measured |
| --- | --- | --- | --- | --- | --- | --- | --- |
| CO/C=C(/C(=O)OC)c1ccccc1Oc1cc(Oc2ccccc2C#N)ncn1 [AZOXYSTROBIN] | 84.9 | – | – | – | – | – | – |
| CC(C)(C)C(=O)C(Oc1ccc(Cl)cc1)n1cncn1 (stereo unspecified) | – | – | – | – | – | – | Activity (Rhizoctonia solani [2]): inactive |
| CCCO/N=C1\CCCCCCCCCCC(=O)NCCC1 | 3.39 | 12.1 | Active | Active | Active | Active | EC50 (Botrytis cinerea): 8.6 µg/mL (≈ 27.7 µM); EC50 (Phyllosticta): 1.9 µg/mL (≈ 6.12 µM); EC50 (Rhizoctonia solani [8]): 4.6 µg/mL (≈ 14.8 µM); EC50 (Alternaria kikuchiana [9]): 1.2 µg/mL (≈ 3.86 µM); Activity (Rhizoctonia solani [10]): 64% |
| F[B-](F)(F)F.O=C1CCCCCCCCCCC[NH2+]CCO1 | 1.67 | 3 | Active | Active | Active | Active | Activity (Rhizoctonia solani [11]): Active; inhibition (INH) (Alternaria kikuchiana [12]): 85.7%; inhibition (INH) (Sclerotinia sclerotiorum): 85.7%; inhibition (INH) (Verticillium dahliae): 86.9%; inhibition (INH) [13]: 73.2%; inhibition (INH) (Rhizoctonia solani [14]): 96%; inhibition (INH) (Fulvia fulva): 89.3% |
